According to ChEMBL document CHEMBL5303300, “EUbOPEN Chemogenomics Library - Multiplex” (2023):
“And” between values parts separate entries of the source, which are not always exact repeats. Equal values may be shown once.

System: HEK-293T
Assay: Multiplex assay against HEK293T
Assay type: toxicity, cell-based
Details: human, number of replicates 2
Method in brief: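 Phenotypes for tubulin, mitochondrial mass and membrane permeability are expressed as per cents of healthy-nucleus cells. Cells were stained live at seeding with Hoechst33342, BioTracker Green Microtubule Cytoskeleton Dye, MitoTracker Red and Annexin V Alexa Fluor 680, then imaged after compound addition on a CQ1 microscope at 37°C and 5% CO2. Machine-learning gating in CellPathfinder separated Hoechst high-intensity objects from normal cells, divided normal cells by nuclear state (healthy, pyknosed, fragmented) and divided pyknosed cells into mitotic or apoptotic.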

[1] = 12 h, 1 µM, compound concentration 1 uM
[2] = 12 h, 10 µM, compound concentration 10 uM
[3] = 24 h, 1 µM, compound concentration 1 uM
[4] = 24 h, 10 µM, compound concentration 10 uM
[5] = 48 h, 1 µM, compound concentration 1 uM
[6] = 48 h, 10 µM, compound concentration 10 uM

## C[C@H](N)Cn1ccc2cc(F)c(Cl)cc21.O=C(O)/C=C/C(=O)O
[1]
  Population Apoptotic (%): 38% and 46%
  Population Fragmented Nuclei (%): 3% and 2%
  Population Healthy Nuclei (%): 82% and 85%
  Population Hoechst High Intensity Objects (%): 8%
  Population Membrane Permeable-Phenotype (%): 1%
  Population Mitochondria Different-Phenotype (%): 17% and 15%
  Population Mitotic Cells (%): 61% and 53%
  Population Normal (%): 91%
  Population Pyknosed Nuclei (%): 14% and 11%
  Population Tubulin-Different-Phenotype (%): 59% and 53%
  Total Cell Count: 737 and 645
[2]
  Population Apoptotic (%): 58% and 55%
  Population Fragmented Nuclei (%): 4% and 5%
  Population Healthy Nuclei (%): 83% and 79%
  Population Hoechst High Intensity Objects (%): 8% and 9%
  Population Membrane Permeable-Phenotype (%): 5% and 1%
  Population Mitochondria Different-Phenotype (%): 28% and 20%
  Population Mitotic Cells (%): 41% and 44%
  Population Normal (%): 91% and 90%
  Population Pyknosed Nuclei (%): 12% and 14%
  Population Tubulin-Different-Phenotype (%): 81% and 72%
  Total Cell Count: 443 and 563
[3]
  Population Apoptotic (%): 52% and 57%
  Population Fragmented Nuclei (%): 10% and 6%
  Population Healthy Nuclei (%): 77% and 82%
  Population Hoechst High Intensity Objects (%): 7%
  Population Membrane Permeable-Phenotype (%): 1% and 2%
  Population Mitochondria Different-Phenotype (%): 6% and 4%
  Population Mitotic Cells (%): 47% and 42%
  Population Normal (%): 92%
  Population Pyknosed Nuclei (%): 12% and 10%
  Population Tubulin-Different-Phenotype (%): 32% and 28%
  Total Cell Count: 1141 and 1024
[4]
  Population Apoptotic (%): 63% and 59%
  Population Fragmented Nuclei (%): 8% and 7%
  Population Healthy Nuclei (%): 83% and 84%
  Population Hoechst High Intensity Objects (%): 9% and 11%
  Population Membrane Permeable-Phenotype (%): 2% and 3%
  Population Mitochondria Different-Phenotype (%): 16% and 8%
  Population Mitotic Cells (%): 36% and 40%
  Population Normal (%): 90% and 88%
  Population Pyknosed Nuclei (%): 7% and 8%
  Population Tubulin-Different-Phenotype (%): 72% and 40%
  Total Cell Count: 634 and 884
[5]
  Population Apoptotic (%): 18% and 17%
  Population Fragmented Nuclei (%): 17% and 11%
  Population Healthy Nuclei (%): 80% and 85%
  Population Hoechst High Intensity Objects (%): 9%
  Population Membrane Permeable-Phenotype (%): 5% and 3%
  Population Mitochondria Different-Phenotype (%): 0%
  Population Mitotic Cells (%): 81% and 82%
  Population Normal (%): 90%
  Population Pyknosed Nuclei (%): 2%
  Population Tubulin-Different-Phenotype (%): 14% and 11%
  Total Cell Count: 2886 and 2112
[6]
  Population Apoptotic (%): 40% and 17%
  Population Fragmented Nuclei (%): 15% and 12%
  Population Healthy Nuclei (%): 80% and 84%
  Population Hoechst High Intensity Objects (%): 11% and 7%
  Population Membrane Permeable-Phenotype (%): 8% and 4%
  Population Mitochondria Different-Phenotype (%): 1%
  Population Mitotic Cells (%): 59% and 82%
  Population Normal (%): 88% and 92%
  Population Pyknosed Nuclei (%): 3%
  Population Tubulin-Different-Phenotype (%): 36% and 20%
  Total Cell Count: 1535 and 2025
